Data taken from ChEMBL document CHEMBL1131514, “A novel series of 6-methoxy-1H-benzotriazole-5-carboxamide derivatives with dual antiemetic and gastroprokinetic activities” (1998).

Key:
Canis familiaris [1] = assay: Antiemetic activity was evaluated in vivo by the suppression of apomorphine-induced emesis in dogs at oral dose of 1.0 mg/kg; format: functional, Canis lupus familiaris
Rattus norvegicus = assay: Compound was tested for its effect on the gastric emptying rate of phenol red semisolid meal through the stomach at oral dose of 3.0 mg/kg in rats.; format: functional
How it was run: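 Rats dosed orally at 3.0 mg/kg, with a 0.5% tragacanth control group. Gastric emptying of a phenol red semisolid meal was measured and expressed as percentage enhancement relative to the control group mean. Significance was tested against control.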

Canis familiaris [2] = assay: Tested in vivo for effective dose required for suppression of apomorphine-induced emesis in dog […]; format: functional; settings: Canis lupus familiaris

| Structure (SMILES) | Antiemetic activity (Canis familiaris [1]) | Gastric emptying (Rattus norvegicus) | ED50 (Canis familiaris [2]) |
| --- | --- | --- | --- |
| CCN1CCCCC(NC(=O)c2cc3nnn(C(C)C)c3cc2OC)C1 (stereo unspecified) | 94% | 16% |  |
| CCN1CCCCC(NC(=O)c2cc3nnn(CC4CC4)c3cc2OC)C1 (stereo unspecified) | 74% | 34% |  |
| COc1cc2[nH]nnc2cc1C(=O)NC1CCCCN(C(C)C)C1 (stereo unspecified) | 15% | 31% |  |
| COc1cc2[nH]nnc2cc1C(=O)NC1CCCCN(C)C1 (stereo unspecified) | 46% | 20% |  |
| CCN1CCCCCC(NC(=O)c2cc3[nH]nnc3cc2OC)C1 (stereo unspecified) | 100% | 21% | 0.19 mg/kg |
| CCCn1nnc2cc(C(=O)NC3CCCCN(CC)C3)c(OC)cc21 (stereo unspecified) | 89% | 29% |  |
| CCOc1cc2[nH]nnc2cc1C(=O)NC1CCCCN(CC)C1 (stereo unspecified) | 15% | 18% |  |
| CCN1CCCCC(NC(=O)c2cc3nnn(CC)c3cc2OC)C1 (stereo unspecified) | 89% | 31% |  |
| CCN1CCCCC(NC(=O)c2ccc3[nH]nnc3c2OC)C1 (stereo unspecified) | 50% | 11% |  |
| CCN1CCCCC(NC(=O)c2cc3nnn(C)c3cc2OC)C1 (stereo unspecified) | 77% | 49% |  |
| CCN1CCCCCCCC(NC(=O)c2cc3[nH]nnc3cc2OC)C1 (stereo unspecified) | 22% | 31% |  |
| CCN1CCCCCCC(NC(=O)c2cc3[nH]nnc3cc2OC)C1 (stereo unspecified) | 100% | 46% | 0.1 mg/kg |
| CCN1CCCCC(NC(=O)c2cc3[nH]nnc3cc2OC)C1 (stereo unspecified) | 100% | 28% | 0.08 mg/kg |
| CCN1CCCC(NC(=O)c2cc3[nH]nnc3cc2OC)C1 (stereo unspecified) | 31% |  |  |
| CCCN1CCCCC(NC(=O)c2cc3[nH]nnc3cc2OC)C1 (stereo unspecified) | 63% | 17% |  |
| O=c1[nH]c2ccccc2n1CCCN1CCC(n2c(=O)[nH]c3cc(Cl)ccc32)CC1 [DOMPERIDONE] | 100% | 0% | 0.02 mg/kg |
| CCN(CC)CCNC(=O)c1cc(Cl)c(N)cc1OC [METOCLOPRAMIDE] | 86% | 39% | 0.45 mg/kg |
| CCOc1cc(N)c(Cl)cc1C(=O)NCC1CN(Cc2ccc(F)cc2)CCO1 (stereo unspecified) [MOSAPRIDE] | 8% | 70% | > 10 mg/kg |
